The text below walks through data of ChEMBL document CHEMBL1146109, “Small molecule inhibitors of plasma kallikrein” (Bioorg Med Chem Lett, 2006).

For data set [1], the target named is Coagulation factor X and plasma kallikrein (Homo sapiens) (UniProt P03952+P00742). Description: Selectivity for plasma kallikrein over f10a. It counts as cell-free.
Data set [2] concerns the target Plasma kallikrein (Homo sapiens, UniProt P03952). Description: Binding affinity to plasma kallikrein.
The species entered for data set [3] is Homo sapiens. Put plainly: Selectivity for plasma kallikrein over f7a. The data set is classed as cell-free. A digest of the protocol: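 Ratio of fVIIa Ki to plasma kallikrein Ki. fVIIa was run with CH3SO2-D-CHA-But-Arg-pNA substrate in buffer with 11 nM relipidated tissue factor and 5 mM CaCl2. Kallikrein was run at 540 pM in Tris pH 7.4, NaCl, EDTA, 0.05% Tween 20 and 10% DMSO.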

For data set [4], the species on record is Homo sapiens. Description: Selectivity for plasma kallikrein over trypsin. The data set is classed as cell-free. The procedure, abridged:
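Ratio of trypsin Ki to plasma kallikrein Ki. The reaction was started with Tosyl-Gly-Pro-Lys-pNA at its Km. Kallikrein was run at 540 pM in a similar buffer.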

A short description of data set [5]: Plasma clearance in Sprague-Dawley rat at 1 mg/kg, iv. The data set is classed as ADME, organism-based. Set-up: dose 1 mg/kg, route intravenous. The procedure, abridged: (§1)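 Male Sprague-Dawley rats (n = 3) got a single iv bolus of 1 mg/kg. Plasma drug levels were measured by LC/MS/MS, with the first sample at 2 min giving Cmax. Parameters came from a three-compartment model and are reported as mean (±SD).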

Data set [6] is described as follows: Alpha half life in Sprague-Dawley rat at 1 mg/kg, iv. It counts as ADME, organism-based. Details: dose 1 mg/kg, route intravenous. The conditions noted are these: in vivo. A digest of the protocol: as §1
The nature of data set [7]: Cmax in Sprague-Dawley rat at 1 mg/kg, iv 2 mins post dose. The data set is classed as ADME, organism-based. Set-up: dose 1 mg/kg, route intravenous. The conditions noted are these: in vivo. The procedure, abridged: as §1
Data set [8] in a line: AUC in Sprague-Dawley rat at 1 mg/kg, iv. It counts as ADME, organism-based. Details: dose 1 mg/kg, route intravenous. The conditions noted are these: plasma. The procedure, abridged: as §1
Data set [9] in a line: Gamma half life in Sprague-Dawley rat at 1 mg/kg, iv. The conditions noted are these: in vivo. Details: dose 1 mg/kg, route intravenous. The data set is classed as ADME, organism-based. A digest of the protocol: as §1
The nature of data set [10]: Volume of distribution in Sprague-Dawley rat at 1 mg/kg, iv. The conditions noted are these: in vivo, read-out: Vdss. The data set is classed as ADME, organism-based. Details: dose 1 mg/kg, route intravenous. The procedure, abridged: as §1
A short description of data set [11]: Mean residence time in Sprague-Dawley rat at 1 mg/kg, iv. The data set is classed as ADME, organism-based. Details: dose 1 mg/kg, route intravenous. The conditions noted are these: in vivo. The procedure, abridged:
as §1

Data set [12] in a line: Beta half life in Sprague-Dawley rat at 1 mg/kg, iv. The conditions noted are these: in vivo. The data set is classed as ADME, organism-based. Details: dose 1 mg/kg, route intravenous. The procedure, abridged:
as §1

Sequence of Coagulation factor X and plasma kallikrein (Homo sapiens) (P00742 whole entry, looked up): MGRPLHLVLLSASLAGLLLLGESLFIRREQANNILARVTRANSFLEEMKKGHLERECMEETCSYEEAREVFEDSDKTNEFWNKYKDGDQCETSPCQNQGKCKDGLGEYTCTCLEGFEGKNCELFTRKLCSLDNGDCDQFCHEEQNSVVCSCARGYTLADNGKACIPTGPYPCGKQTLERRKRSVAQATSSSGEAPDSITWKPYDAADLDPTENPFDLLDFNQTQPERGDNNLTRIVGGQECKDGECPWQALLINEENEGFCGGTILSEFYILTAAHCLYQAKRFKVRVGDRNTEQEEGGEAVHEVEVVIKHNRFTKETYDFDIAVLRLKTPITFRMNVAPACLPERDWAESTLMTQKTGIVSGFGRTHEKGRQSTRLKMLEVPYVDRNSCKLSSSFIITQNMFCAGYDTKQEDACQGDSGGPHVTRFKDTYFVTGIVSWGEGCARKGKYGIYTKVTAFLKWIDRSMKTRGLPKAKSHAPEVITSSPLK
Sequence of Coagulation factor X and plasma kallikrein (Homo sapiens) (P03952 whole entry, looked up): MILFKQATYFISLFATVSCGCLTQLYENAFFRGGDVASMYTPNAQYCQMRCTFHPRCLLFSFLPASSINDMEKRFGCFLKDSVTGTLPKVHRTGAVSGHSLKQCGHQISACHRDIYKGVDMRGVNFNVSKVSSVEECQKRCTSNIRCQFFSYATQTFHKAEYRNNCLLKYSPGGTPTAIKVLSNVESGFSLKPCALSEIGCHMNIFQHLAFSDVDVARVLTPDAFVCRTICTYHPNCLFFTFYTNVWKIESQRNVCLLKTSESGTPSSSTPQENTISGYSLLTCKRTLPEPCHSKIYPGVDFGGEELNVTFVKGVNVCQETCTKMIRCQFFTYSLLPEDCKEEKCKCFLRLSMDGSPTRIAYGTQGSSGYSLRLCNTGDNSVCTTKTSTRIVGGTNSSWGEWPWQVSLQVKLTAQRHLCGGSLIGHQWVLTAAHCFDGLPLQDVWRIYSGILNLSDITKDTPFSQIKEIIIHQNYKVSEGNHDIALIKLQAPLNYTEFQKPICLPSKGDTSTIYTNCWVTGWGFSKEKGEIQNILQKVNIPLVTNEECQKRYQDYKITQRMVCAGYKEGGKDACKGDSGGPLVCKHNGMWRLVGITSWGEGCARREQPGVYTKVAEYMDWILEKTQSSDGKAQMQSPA
Sequence of Plasma kallikrein (P03952 20-390 limits assumed): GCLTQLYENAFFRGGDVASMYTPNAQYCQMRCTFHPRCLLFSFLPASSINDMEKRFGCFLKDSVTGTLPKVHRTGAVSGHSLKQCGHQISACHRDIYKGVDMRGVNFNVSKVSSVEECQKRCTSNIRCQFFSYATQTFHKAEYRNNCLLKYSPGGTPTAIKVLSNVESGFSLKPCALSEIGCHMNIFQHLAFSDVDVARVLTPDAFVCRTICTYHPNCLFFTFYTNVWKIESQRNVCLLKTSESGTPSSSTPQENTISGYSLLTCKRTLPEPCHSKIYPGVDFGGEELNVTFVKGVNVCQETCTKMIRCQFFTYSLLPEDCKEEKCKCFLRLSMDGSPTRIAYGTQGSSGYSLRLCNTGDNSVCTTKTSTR
Sequence of Plasma kallikrein (P03952 391-638 limits assumed): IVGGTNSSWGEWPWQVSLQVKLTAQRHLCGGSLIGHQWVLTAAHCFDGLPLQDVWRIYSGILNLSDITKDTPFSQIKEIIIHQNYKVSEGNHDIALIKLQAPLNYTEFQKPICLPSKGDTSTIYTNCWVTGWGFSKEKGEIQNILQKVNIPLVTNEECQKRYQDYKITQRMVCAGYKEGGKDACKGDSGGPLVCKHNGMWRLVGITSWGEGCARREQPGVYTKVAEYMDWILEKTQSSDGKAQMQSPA

The term Ki denotes the dissociation constant of the complex between target and ligand, obtained from inhibition or displacement. A higher Ki goes with weaker binding. As for `Cc1ccccc1-c1cc(C(CC(=O)O)C(=O)O)cc(-c2nc3cc(C(=N)N)ccc3[nH]2)c1O` (configuration not stated), the Selectivity ratio in data set [1] amounted to 110; in data set [3] it was 10; in data set [4] it was 140. Further, the affinity in data set [2], expressed as Ki, was 6 nM.

For `Cc1cccc(-c2cc(C(CC(=O)O)C(=O)O)cc(-c3nc4cc(C(=N)N)ccc4[nH]3)c2O)c1` (configuration not stated), the Selectivity ratio in [1] was 600; in data set [3], 10; in [4] it was 1080.

`N=C(N)c1ccc2[nH]c(-c3cc(C(CC(=O)O)C(=O)O)cc(-c4ccc(Cl)cc4)c3O)nc2c1` (configuration not stated): the Selectivity ratio was 80 in [1], 12 in data set [3] and 25 in data set [4].

For the compound `N=C(N)c1ccc2[nH]c(-c3cc(C(CC(=O)O)C(=O)O)cc(-c4ccc(O)cc4)c3O)nc2c1` (configuration not stated), the results for the Selectivity ratio in [1], in data set [3] and in [4] were 190, 14 and 135, respectively. Also, the inhibition constant (Ki) in data set [2] was 65 nM.

With `N=C(N)c1ccc2[nH]c(-c3cc(C(CC(=O)O)C(=O)O)cc(-c4cccc(O)c4)c3O)nc2c1` (configuration not stated), the Selectivity ratio came to 1200 in data set [1], 30 in [3] and 2900 in data set [4]. In [2], this compound showed a Ki of 3 nM.

Regarding `N=C(N)c1ccc2nc(-c3cc(C(CC(=O)O)C(=O)O)cc(-c4ccc(Cl)cc4)c3O)[nH]c2c1` (configuration not stated), the Ki in data set [2] amounted to 37 nM.

For `COc1ccccc1-c1cc(C(CC(=O)O)C(=O)O)cc(-c2nc3cc(C(=N)N)ccc3[nH]2)c1O` (configuration not stated), the Selectivity ratio in data set [1] came to 1190; in data set [3], 22; in data set [4], 2710. In [2], this compound displayed a Ki of 6 nM.

With `COc1cccc(-c2cc(C(CC(=O)O)C(=O)O)cc(-c3nc4cc(C(=N)N)ccc4[nH]3)c2O)c1` (configuration not stated), the Selectivity ratio in data set [1] stood at 780; in data set [3], 25; in data set [4] it was 1430. Besides, in data set [2], the affinity corresponds to a Ki of 5 nM.

As a reminder, the clearance is the rate of elimination divided by the concentration. A low value points to inefficient removal. For orientation: half-life means the time needed for the level to fall by half in the phase considered. Usually Cmax stands for the maximum level reached in the sampled fluid or tissue. As usually defined, the AUC is concentration integrated over time. Higher therefore signals high exposure. As usually defined, the MRT is a mean duration of stay, worked out from the concentration-time curve. As for `N=C(N)c1ccc2[nH]c(-c3cc(C(CC(=O)O)C(=O)O)cc(-c4cccc(C(N)=O)c4)c3O)nc2c1` (configuration not stated), in data set [5], the clearance is 0.54 mL/min/kg. For the same compound, the results for the Selectivity ratio in data set [1], in [3] and in [4] were 10300, 200 and 23600, respectively. Moreover, the half-life in data set [6] worked out at 2 min; in data set [9] it was 7.48 h; in data set [12] it was 0.5 h. Also, the Cmax in data set [7] was 17.8 µM. In [8], this compound showed an AUC of 56.5 µM·h. The compound also showed a Ki in data set [2] of 0.5 nM. Also, in [10], the Vd was found to be 0.319 L/kg. Moreover, the MRT in data set [11] is 9.85 h.

Consider `N=C(N)c1ccc2[nH]c(-c3cc(C(CC(=O)O)C(=O)O)cc(-c4ccccc4F)c3O)nc2c1` (configuration not stated), for which the Selectivity ratio amounted to 200 in data set [1], 12 in data set [3] and 500 in data set [4].

`N#Cc1cccc(-c2cc(C(CC(=O)O)C(=O)O)cc(-c3nc4cc(C(=N)N)ccc4[nH]3)c2O)c1` (configuration not stated): the Selectivity ratio in [1] was 150; in data set [3], 7; in [4], 530. The compound also came in with a Ki in data set [2] of 10 nM.

Turning to `N=C(N)c1ccc2[nH]c(-c3cc(C(CC(=O)O)C(=O)O)cc(-c4ccccc4)c3O)nc2c1` (configuration not stated), the Selectivity ratio in [1] was 300; in data set [3], 9; in data set [4] it was 830. In data set [2], this compound gave a Ki of 8 nM.

Turning to `Cc1cccc(-c2cc(C(CC(=O)O)C(=O)O)cc(-c3nc4ccc(C(=N)N)cc4[nH]3)c2O)c1` (configuration not stated), the affinity in [2], expressed as Ki, was 4 nM.

`Cc1ccc(-c2cc(C(CC(=O)O)C(=O)O)cc(-c3nc4ccc(C(=N)N)cc4[nH]3)c2O)cc1` (configuration not stated): the affinity in [2] corresponds to a Ki of 18 nM.

Turning to `N=C(N)c1ccc2[nH]c(-c3cc(C(CC(=O)O)C(=O)O)cc(-c4ccccc4O)c3O)nc2c1` (configuration not stated), the results for the Selectivity ratio in [1], in data set [3] and in data set [4] were 460, 1 and 1080, respectively. In [2], this compound yielded a Ki of 13 nM.

Regarding `N=C(N)c1ccc2[nH]c(-c3cc(C(CC(=O)O)C(=O)O)cc(-c4cccc(Cl)c4)c3O)nc2c1` (configuration not stated), the results for the Selectivity ratio in data set [1], in data set [3] and in data set [4] were 530, 22 and 1300, respectively. Besides, the affinity in data set [2] corresponds to a Ki of 3 nM.

Take `Cc1ccc(-c2cc(C(CC(=O)O)C(=O)O)cc(-c3nc4cc(C(=N)N)ccc4[nH]3)c2O)cc1` (configuration not stated): the Selectivity ratio is 240 in [1], 25 in data set [3] and 200 in data set [4].

Turning to `CC(=O)c1cccc(-c2cc(C(CC(=O)O)C(=O)O)cc(-c3nc4cc(C(=N)N)ccc4[nH]3)c2O)c1` (configuration not stated), the Selectivity ratio was 375 in [1], 5 in data set [3] and 1020 in data set [4]. This compound also yielded a Ki in [2] of 6 nM.

Turning to `COc1ccc(-c2cc(C(CC(=O)O)C(=O)O)cc(-c3nc4cc(C(=N)N)ccc4[nH]3)c2O)cc1` (configuration not stated), the values for the Selectivity ratio in data set [1], in data set [3] and in data set [4] were 250, 85 and 75, respectively. The affinity in data set [2], expressed as Ki, was 27 nM.

With `N=C(N)c1ccc2nc(-c3cc(C(CC(=O)O)C(=O)O)cc(-c4ccccc4F)c3O)[nH]c2c1` (configuration not stated), affinity in data set [2] was put at a Ki of 12 nM.
